Laboratory results from ChEMBL document CHEMBL1138564, “Microwave-induced synthesis and anti-microbial activities of 7,10,11,12-tetrahydrobenzo[c]acridin-8(9H)-one derivatives” (2009).
Values after ≈ are worked out from the molar mass of the structure shown. Active and inactive are the calls of the source. No cut-off for these calls is given here.

Tests used:
Aspergillus parasiticus [1] = test: Antimicrobial activity against Aspergillus parasiticus NCIM 904 after 72 hrs by serial dilution method; assay type: functional; conditions: NCIM 904, 72 h
Outline: (§1)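 MIC by broth dilution in Sabouraud's dextrose broth, only for fungi sensitive in disc diffusion. Two-fold serial dilutions of compounds are made in 1 ml broth per tube, range 3.9 to 1000. Inoculated tubes are incubated at 27 °C for 72 h.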

Aspergillus flavus [2] = test: Antimicrobial activity against Aspergillus flavus NCIM 902 after 72 hrs by serial dilution method; assay type: functional; conditions: NCIM 535, 72 h, in the assay text read “NCIM 535” for “NCIM 902”; outline: as §1
Pseudomonas aeruginosa = test: Antimicrobial activity against Pseudomonas aeruginosa NCIM 2200 at 500 ug/disk after 24 hrs by disk diffusion method; assay type: functional
Outline: (§2)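 Disc diffusion. 100 µl of bacterial suspension at 10⁸ CFU/ml was spread on Mueller–Hinton agar. Discs loaded with test compound dissolved in DMSO were placed on the lawn, with a DMSO-only disc as negative control. Plates were incubated at 37 °C for 24 h, and the inhibition zone diameter was measured.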

Aliivibrio fischeri [3] = test: Antimicrobial activity against Vibrio fischeri NCIM 2154 after 24 hrs by serial dilution method; assay type: functional; conditions: NCIM 2154, 24 h
Penicillium chrysogenum [4] = test: Antimicrobial activity against Penicillium chrysogenum NCIM 707 at 500 ug/disk after 72 hrs by disk diffusion method; assay type: functional
Outline: (§3)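 Disc diffusion on Sabouraud's dextrose agar. 100 µl of fungal suspension at 10⁶ CFU/ml is spread on the plate. Discs carry test compounds at two loadings in DMSO; DMSO alone is the negative control. Clotrimazole disc is the positive reference. Plates are incubated at 27 °C for 72 h, and the zone of inhibition diameter is measured.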

Proteus vulgaris [5] = test: Antimicrobial activity against Proteus vulgaris NCIM 2027 at 1000 ug/disk after 24 hrs by disk diffusion method; assay type: functional
Outline: (§4)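 Disc diffusion on Mueller–Hinton agar. 100 µl of bacterial suspension at 10⁸ CFU/ml is spread on the plate. Discs carry test compounds at two loadings, dissolved in DMSO; DMSO alone serves as negative control. Ofloxacin disc is the positive reference. Plates are incubated at 37 °C for 24 h, and the inhibition zone diameter is measured.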

Bacillus subtilis [6] = test: Antimicrobial activity against Bacillus subtilis NCIM 2063 at 500 ug/disk after 24 hrs by disk diffusion method; assay type: functional; conditions: NCIM 2063, 24 h, read-out: DIZ; outline: as §4
Klebsiella aerogenes [7] = test: Antimicrobial activity against Klebsiella aerogenes NCIM 2239 at 1000 ug/disk after 24 hrs by disk diffusion method; assay type: functional; outline: as §4
Salmonella typhimurium = test: Antimicrobial activity against Salmonella Typhimurium NCIM 2501 at 1000 ug/disk after 24 hrs by disk diffusion method; assay type: functional, Salmonella enterica subsp. enterica serovar Typhimurium; conditions: Salmonella enterica, NCIM 2501, 24 h; read-out: DIZ; outline: as §2
Aliivibrio fischeri [8] = test: Antimicrobial activity against Vibrio fischeri NCIM 2154 at 500 ug/disk after 24 hrs by disk diffusion method; assay type: functional; outline: as §2
Escherichia coli [9] = test: Antimicrobial activity against Escherichia coli NCIM 2065 after 24 hrs by serial dilution method; assay type: functional; conditions: NCIM 2065, 24 h
Outline: (§5)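 Broth dilution MIC in nutrient broth, run only for organisms found sensitive in disc diffusion. Compounds are two-fold serially diluted in 1 ml sterile broth per tube, spanning 3.9 to 1000. Inoculated tubes are incubated at 37 °C for 24 h.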

Bacillus cereus = test: Antimicrobial activity against Bacillus cereus NCIM 2155 at 1000 ug/disk after 24 hrs by disk diffusion method; assay type: functional; conditions: NCIM 2155, 24 h, read-out: DIZ; outline: as §4
Aspergillus flavus [10] = test: Antimicrobial activity against Aspergillus flavus NCIM 902 at 1000 ug/disk after 72 hrs by disk diffusion method; assay type: functional; conditions: NCIM 902, 72 h, read-out: DIZ; outline: as §3
Penicillium chrysogenum [11] = test: Antimicrobial activity against Penicillium chrysogenum NCIM 707 at 1000 ug/disk after 72 hrs by disk diffusion method; assay type: functional; outline: as §3
Aspergillus fumigatus [12] = test: Antimicrobial activity against Aspergillus fumigatus NCIM 902 at 1000 ug/disk after 72 hrs by disk diffusion method; assay type: functional; conditions: NCIM 902, 72 h, read-out: DIZ; outline: as §3
[13] = test system: Rhodococcus corynebacterioides; test: Antimicrobial activity against Corynebacterium rubrum NCIM 2252 at 1000 ug/disk after 24 hrs by disk diffusion method; assay type: functional; conditions: Rhodococcoides corynebacterioides; outline: as §4
Rhodotorula mucilaginosa [14] = test: Antimicrobial activity against Rhodotorula rubra NCIM 3174 after 72 hrs by serial dilution method; assay type: functional; conditions: NCIM 3174, 72 h
Outline: (§6)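 MIC by broth dilution in Sabouraud's dextrose broth, run only on fungi found sensitive in the disc assay. Twofold serial dilutions were made in 1 ml broth per tube, covering 3.9 to 1000. Inoculated tubes were incubated at 27 °C for 72 h.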

Aspergillus parasiticus [15] = test: Antimicrobial activity against Aspergillus parasiticus NCIM 904 at 500 ug/disk after 72 hrs by disk diffusion method; assay type: functional; conditions: NCIM 904, 72 h, read-out: DIZ; outline: as §3
Staphylococcus = test: Antimicrobial activity against Staphylococcus albus NCIM 2178 at 500 ug/disk after 24 hrs by disk diffusion method; assay type: functional; outline: as §2
Escherichia coli [16] = test: Antimicrobial activity against Escherichia coli NCIM 2065 at 500 ug/disk after 24 hrs by disk diffusion method; assay type: functional; conditions: NCIM 2065, 24 h, read-out: DIZ; outline: as §4
Bacillus subtilis [17] = test: Antimicrobial activity against Bacillus subtilis NCIM 2063 at 1000 ug/disk after 24 hrs by disk diffusion method; assay type: functional; conditions: NCIM 2063, 24 h, read-out: DIZ; outline: as §4
Klebsiella aerogenes [18] = test: Antimicrobial activity against Klebsiella aerogenes NCIM 2239 at 500 ug/disk after 24 hrs by disk diffusion method; assay type: functional; outline: as §4
Trichoderma viride [19] = test: Antimicrobial activity against Trichoderma viride NCIM 1195 after 72 hrs by serial dilution method; assay type: functional; conditions: NCIM 1195, 72 h; outline: as §6
Proteus vulgaris [20] = test: Antimicrobial activity against Proteus vulgaris NCIM 2027 at 500 ug/disk after 24 hrs by disk diffusion method; assay type: functional; outline: as §4
Bacillus subtilis [21] = test: Antimicrobial activity against Bacillus subtilis NCIM 2063 after 24 hrs by serial dilution method; assay type: functional; conditions: NCIM 2063, 24 h; outline: as §5
Trichoderma viride [22] = test: Antimicrobial activity against Trichoderma viride NCIM 1195 at 500 ug/disk after 72 hrs by disk diffusion method; assay type: functional; conditions: NCIM 1195, 72 h, read-out: DIZ
Outline: (§7)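 Fungal disc diffusion. 100 µl of suspension at 10⁶ CFU/ml was spread on Sabouraud's dextrose agar. Discs carrying test compound in DMSO were applied, with a DMSO-only disc as negative control. Plates were incubated at 27 °C for 72 h, and the zone of inhibition diameter was measured.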

Rhodotorula mucilaginosa [23] = test: Antimicrobial activity against Rhodotorula rubra NCIM 3174 at 500 ug/disk after 72 hrs by disk diffusion method; assay type: functional; conditions: NCIM 3174, 72 h, read-out: DIZ; outline: as §7
Trichoderma viride [24] = test: Antimicrobial activity against Trichoderma viride NCIM 1195 at 1000 ug/disk after 72 hrs by disk diffusion method; assay type: functional; conditions: NCIM 1195, 72 h, read-out: DIZ; outline: as §7
Escherichia coli [25] = test: Antimicrobial activity against Escherichia coli NCIM 2065 at 1000 ug/disk after 24 hrs by disk diffusion method; assay type: functional; conditions: NCIM 2065, 24 h, read-out: DIZ; outline: as §4
Aspergillus fumigatus [26] = test: Antimicrobial activity against Aspergillus fumigatus NCIM 902 at 500 ug/disk after 72 hrs by disk diffusion method; assay type: functional; outline: as §3
[27] = test system: Rhodococcus corynebacterioides; test: Antimicrobial activity against Corynebacterium rubrum NCIM 2252 at 500 ug/disk after 24 hrs by disk diffusion method; assay type: functional; conditions: Rhodococcoides corynebacterioides; outline: as §4
Rhodotorula mucilaginosa [28] = test: Antimicrobial activity against Rhodotorula rubra NCIM 3174 at 1000 ug/disk after 72 hrs by disk diffusion method; assay type: functional; conditions: NCIM 3174, 72 h, read-out: DIZ; outline: as §7

| MIC (Aspergillus parasiticus [1]) [µg/mL] | MIC (Aspergillus flavus [2]) [µg/mL] | MIC (Escherichia coli [9]) [µg/mL] | MIC (Rhodotorula mucilaginosa [14]) [µg/mL] | MIC (Trichoderma viride [19]) [µg/mL] | MIC (Bacillus subtilis [21]) [µg/mL] | SMILES | MIC (Aliivibrio fischeri [3]) [µg/mL] | zone of inhibition at 500 µg/disc (Bacillus subtilis [6]) [mm] | zone of inhibition at 1000 µg/disc (Salmonella typhimurium) [mm] | zone of inhibition at 1000 µg/disc (Bacillus cereus) [mm] | zone of inhibition at 1000 µg/disc (Aspergillus flavus [10]) [mm] | zone of inhibition at 1000 µg/disc (Aspergillus fumigatus [12]) [mm] | zone of inhibition at 500 µg/disc (Aspergillus parasiticus [15]) [mm] | zone of inhibition at 500 µg/disc (Escherichia coli [16]) [mm] | zone of inhibition at 1000 µg/disc (Bacillus subtilis [17]) [mm] | zone of inhibition at 500 µg/disc (Trichoderma viride [22]) [mm] | zone of inhibition at 500 µg/disc (Rhodotorula mucilaginosa [23]) [mm] | zone of inhibition at 1000 µg/disc (Trichoderma viride [24]) [mm] | zone of inhibition at 1000 µg/disc (Escherichia coli [25]) [mm] | zone of inhibition at 1000 µg/disc (Rhodotorula mucilaginosa [28]) [mm] | other results |
| --- | --- | --- | --- | --- | --- | --- | --- | --- | --- | --- | --- | --- | --- | --- | --- | --- | --- | --- | --- | --- | --- |
| 62.5 (≈ 177 µM) | 62.5 (≈ 177 µM) | 62.5 (≈ 177 µM) | 31.2 (≈ 88.3 µM) | 31.2 (≈ 88.3 µM) | 31.2 (≈ 88.3 µM) | CC1(C)CC(=O)C2=C(C1)Nc1c(ccc3ccccc13)C2c1ccccc1 (centres undefined) | 125 (≈ 354 µM) | 8 | 10 | 12 | 10 | 10 | 7 | 7 | 11 | 9 | 10 | 12 | 10 | 12 | diameter of the inhibition zone (DIZ) (Pseudomonas aeruginosa): inactive; diameter of the inhibition zone (DIZ) (Penicillium chrysogenum [4]): inactive; diameter of the inhibition zone (DIZ) (Proteus vulgaris [5]): inactive; diameter of the inhibition zone (DIZ) (Klebsiella aerogenes [7]): inactive; diameter of the inhibition zone (DIZ) (Aliivibrio fischeri [8]): inactive; diameter of the inhibition zone (DIZ) (Penicillium chrysogenum [11]): inactive; diameter of the inhibition zone (DIZ) [13]: inactive; diameter of the inhibition zone (DIZ) (Staphylococcus): inactive; diameter of the inhibition zone (DIZ) (Klebsiella aerogenes [18]): inactive; diameter of the inhibition zone (DIZ) (Proteus vulgaris [20]): inactive; diameter of the inhibition zone (DIZ) (Aspergillus fumigatus [26]): inactive; diameter of the inhibition zone (DIZ) [27]: inactive |
| 3.9 (≈ 9.79 µM) | 15.6 (≈ 39.2 µM) | 3.9 (≈ 9.79 µM) | 7.8 (≈ 19.6 µM) | 31.2 (≈ 78.3 µM) | 31.2 (≈ 78.3 µM) | CC1(C)CC(=O)C2=C(C1)Nc1c(ccc3ccccc13)C2c1cccc([N+](=O)[O-])c1 (centres undefined) | 62.5 (≈ 157 µM) | 9 | 13 | 13 | 13 | 10 | 10 | 10 | 11 | 10 | 10 | 12 | 15 | 15 | zone of inhibition at 500 µg/disc (Pseudomonas aeruginosa; NCIM 2200, 24 h, read-out: DIZ): 7 mm; zone of inhibition at 500 µg/disc (Penicillium chrysogenum [4]; NCIM 707, 72 h, read-out: DIZ): 8 mm; zone of inhibition at 1000 µg/disc (Proteus vulgaris [5]; NCIM 2027, 24 h, read-out: DIZ): 9 mm; zone of inhibition at 1000 µg/disc (Klebsiella aerogenes [7]; NCIM 2239, 24 h, read-out: DIZ): 11 mm; zone of inhibition at 500 µg/disc (Aliivibrio fischeri [8]; NCIM 2154, 24 h, read-out: DIZ): 7 mm; zone of inhibition at 1000 µg/disc (Penicillium chrysogenum [11]; NCIM 707, 72 h, read-out: DIZ): 11 mm; zone of inhibition at 1000 µg/disc ([13]; NCIM 2252, 24 h, read-out: DIZ): 9 mm; zone of inhibition at 500 µg/disc (Staphylococcus; NCIM 2178, 24 h, read-out: DIZ): 7 mm; zone of inhibition at 500 µg/disc (Klebsiella aerogenes [18]; NCIM 2239, 24 h, read-out: DIZ): 8 mm; zone of inhibition at 500 µg/disc (Proteus vulgaris [20]; NCIM 2027, 24 h, read-out: DIZ): 7 mm; zone of inhibition at 500 µg/disc (Aspergillus fumigatus [26]; NCIM 902, 72 h, read-out: DIZ): 8 mm; zone of inhibition at 500 µg/disc ([27]; NCIM 2252, 24 h, read-out: DIZ): 8 mm |
